Reference: paper PMC4277207 (ChemMedChem, 2014)

What was measured:
[1] = test system: D2-like receptor (D2, D3, and D4); experiment: [3H]spiperone binding assay, rat striatal; conditions: ratio of Ki values, rat brain preparation
Outline: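 The D2-like assay used [3H]spiperone at 0.2 nM on caudate-putamen membranes at 1.5 mg o.w.w./mL, in agonist-optimised Tris-HCl/KCl/MgCl2/CaCl2 buffer at pH 7.4. Nonspecific binding was set with 1 μM (+)-butaclamol, and KD was 0.4 nM. For two-site curves, the high-affinity Ki is reported. […] Values are means of 3–6 determinations.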

[2] = test system: D1-like receptor (D1 and D5); experiment: [3H]SCH 23390 binding assay, rat striatal membranes; conditions: ratio of Ki values, rat brain preparation

| Compound | Selectivity D2-like/D3 [1] | Selectivity D1-like/D3 [2] |
| --- | --- | --- |
| CCCN(CCC1(O)CC(NS(=O)(=O)c2cccc(F)c2)C1)[C@H]1CCc2nc(N)sc2C1 (stereo in doubt) [Compound 32, N-(cis-3-(2-(((S)-2-Amino-4,5,6,7-tetrahydrobenzo[d]thiazol-6-yl)(propyl)amino)-ethyl)-3-hydroxycyclobutyl)-3-fluorobenzenesulfonamide] | 91 | 97,500 |
| CCCN(CC[C@]1(O)C[C@H](NC(=O)c2cccc(Cl)c2)C1)[C@H]1CCc2nc(N)sc2C1 (relative stereo) [Compound 13, N-(cis-3-(2-(((S)-2-Amino-4,5,6,7-tetrahydrobenzo[d]thiazol-6-yl)(propyl)-amino)ethyl)-3-hydroxycyclobutyl)-3-chlorobenzamide] | 175 | 49,482 |
| CCCN(CCC1(O)CC(NS(=O)(=O)c2cccc(OC)c2)C1)[C@H]1CCc2nc(N)sc2C1 (stereo in doubt) [Compound 26, N-(cis-3-(2-(((S)-2-Amino-4,5,6,7-tetrahydrobenzo[d]thiazol-6-yl)(propyl)amino)-ethyl)-3-hydroxycyclobutyl)-3-methoxybenzenesulfonamide] | 98 | 22,812 |
| CCCN(CCC1(O)CC(NC(=O)c2ccc(-c3noc(C)n3)cc2)C1)[C@H]1CCc2nc(N)sc2C1 (stereo in doubt) [Compound 22, N-(cis-3-(2-(((S)-2-amino-4,5,6,7-tetrahydrobenzo[d]thiazol-6-yl)(propyl)amino)-ethyl)-3-hydroxycyclobutyl)-4-(5-methyl-1,2,4-oxadiazol-3-yl)benzamide] | 15,208 | 20,000 |
| CCCN(CCC1(O)CC(NC(=O)c2ccc(F)cc2)C1)[C@H]1CCc2nc(N)sc2C1 (stereo in doubt) [Compound 17, N-(cis-3-(2-(((S)-2-Amino-4,5,6,7-tetrahydrobenzo[d]thiazol-6-yl)(propyl)amino)-ethyl)-3-hydroxycyclobutyl)-4-fluorobenzamide] | 412 | 56,180 |
| CCCN(CCC1(O)CC(NC(=O)c2ccccc2)C1)[C@H]1CCc2nc(N)sc2C1 (stereo in doubt) [Compound 11, N-(cis-3-(2-(((S)-2-Amino-4,5,6,7-tetrahydrobenzo[d]thiazol-6-yl)(propyl)amino)-ethyl)-3-hydroxycyclobutyl)benzamide] | 301 | 2,662 |
| CCCN(CC[C@]1(O)C[C@@H](NS(=O)(=O)c2ccccc2Cl)C1)[C@H]1CCc2nc(N)sc2C1 (relative stereo) [Compound 28, N-(cis-3-(2-(((S)-2-Amino-4,5,6,7-tetrahydrobenzo[d]thiazol-6-yl)(propyl)amino)-ethyl)-3-hydroxycyclobutyl)-2-chlorobenzenesulfonamide] | 485 | 160,847 |
| CCCN(CC[C@]1(O)C[C@@H](NC(=O)c2cccc(F)c2)C1)[C@H]1CCc2nc(N)sc2C1 (relative stereo) [Compound 16, N-(cis-3-(2-(((S)-2-Amino-4,5,6,7-tetrahydrobenzo[d]thiazol-6-yl)(propyl)amino)-ethyl)-3-hydroxycyclobutyl)-3-fluorobenzamide] | 138 | 29,789 |
| CCCN(CC[C@]1(O)C[C@H](NS(=O)(=O)c2ccccc2OC)C1)[C@H]1CCc2nc(N)sc2C1 (relative stereo) [Compound 25, N-(cis-3-(2-(((S)-2-Amino-4,5,6,7-tetrahydrobenzo[d]thiazol-6-yl)(propyl)amino)-ethyl)-3-hydroxycyclobutyl)-2-methoxybenzenesulfonamide] | 75 | 800 |
